Assay results reported in publication PMC4304478 (Journal of the American Chemical Society, 2014).
*1 amine or outer side, *2 acyl side, *3 side chain or, on linkers, in order; H or OH if unused. Bridges are numbered along the chain shown (N, C = ends). Roman numbers before positions name the chains, in order. Where no end group is shown, it is not given here. [ ]: non-standard residue; d: D form. X1 = O=C(NCCCOCCCCOCCCNC(=O)c1ccc(/C=N/OCC(=O)[*:2])cc1)c1ccc(/C=N/OCC(=O)[*:1])cc1; Dap = NC[C@H](N)C(=O)O

How the values were obtained:
[1] = target: integrin receptors (αvβ5) expressed on MDA-MB-231 cells (Homo sapiens, UniProt P06756+P18084); assay: Competition binding assay with Alexa488-2.5F on MDA-MB-231 cells; details: from competition IC50 values
Chain of integrin receptors (αvβ5) expressed on MDA-MB-231 cells (P06756 891-1048): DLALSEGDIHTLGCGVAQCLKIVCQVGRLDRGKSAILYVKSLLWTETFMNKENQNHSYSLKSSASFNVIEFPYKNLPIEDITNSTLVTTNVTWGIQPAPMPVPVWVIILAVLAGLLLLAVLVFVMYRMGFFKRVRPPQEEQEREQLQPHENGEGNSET
Chain of integrin receptors (αvβ5) expressed on MDA-MB-231 cells (P18084 24-799): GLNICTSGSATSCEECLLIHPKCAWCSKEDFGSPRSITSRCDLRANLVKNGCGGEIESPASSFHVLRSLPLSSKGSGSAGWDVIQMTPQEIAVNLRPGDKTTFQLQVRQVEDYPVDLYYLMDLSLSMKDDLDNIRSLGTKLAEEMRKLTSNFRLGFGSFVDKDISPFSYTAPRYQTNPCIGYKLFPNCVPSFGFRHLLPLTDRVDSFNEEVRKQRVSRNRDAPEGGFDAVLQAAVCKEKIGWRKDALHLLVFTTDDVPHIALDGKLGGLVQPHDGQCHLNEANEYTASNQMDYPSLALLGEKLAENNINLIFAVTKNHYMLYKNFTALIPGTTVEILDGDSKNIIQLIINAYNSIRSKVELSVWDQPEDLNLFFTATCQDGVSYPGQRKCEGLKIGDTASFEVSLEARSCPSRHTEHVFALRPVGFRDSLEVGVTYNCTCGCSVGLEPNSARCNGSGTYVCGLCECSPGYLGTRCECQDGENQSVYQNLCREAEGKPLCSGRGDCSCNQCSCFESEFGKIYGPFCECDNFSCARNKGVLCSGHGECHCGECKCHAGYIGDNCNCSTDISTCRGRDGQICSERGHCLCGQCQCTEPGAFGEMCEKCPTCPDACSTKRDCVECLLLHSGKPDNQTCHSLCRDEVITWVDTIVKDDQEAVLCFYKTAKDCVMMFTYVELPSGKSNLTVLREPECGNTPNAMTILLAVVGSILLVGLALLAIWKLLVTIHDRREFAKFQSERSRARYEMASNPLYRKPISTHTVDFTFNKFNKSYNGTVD
Chain of integrin receptors (αvβ5) expressed on MDA-MB-231 cells (P06756 31-889): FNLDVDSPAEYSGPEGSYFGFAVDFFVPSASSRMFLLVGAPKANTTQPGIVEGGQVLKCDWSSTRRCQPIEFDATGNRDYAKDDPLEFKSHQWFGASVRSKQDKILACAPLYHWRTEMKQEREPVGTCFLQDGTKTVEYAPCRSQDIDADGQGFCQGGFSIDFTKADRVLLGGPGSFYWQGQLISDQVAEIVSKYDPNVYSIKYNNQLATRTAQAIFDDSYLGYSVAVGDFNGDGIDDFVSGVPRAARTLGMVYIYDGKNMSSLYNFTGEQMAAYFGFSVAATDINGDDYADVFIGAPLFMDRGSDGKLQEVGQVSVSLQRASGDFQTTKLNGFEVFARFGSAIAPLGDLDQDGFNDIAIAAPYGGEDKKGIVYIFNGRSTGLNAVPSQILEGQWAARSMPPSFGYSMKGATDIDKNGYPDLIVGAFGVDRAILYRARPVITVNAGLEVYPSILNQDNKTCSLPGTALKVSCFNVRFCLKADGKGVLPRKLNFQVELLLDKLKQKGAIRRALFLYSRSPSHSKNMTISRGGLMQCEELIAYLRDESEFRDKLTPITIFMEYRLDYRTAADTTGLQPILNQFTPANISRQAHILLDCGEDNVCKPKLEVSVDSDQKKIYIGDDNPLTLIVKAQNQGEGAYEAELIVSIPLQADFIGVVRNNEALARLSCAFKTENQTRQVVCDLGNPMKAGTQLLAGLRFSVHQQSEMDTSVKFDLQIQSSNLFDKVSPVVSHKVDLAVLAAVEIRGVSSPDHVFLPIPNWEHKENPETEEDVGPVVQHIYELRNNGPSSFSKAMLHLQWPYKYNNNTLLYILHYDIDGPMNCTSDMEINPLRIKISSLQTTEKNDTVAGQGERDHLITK

MDA-MB-231 cells = assay: Cell proliferation assay; assay type: cell-based, human; details: varying concentrations, 12–72 h, Cell Counting Kit-8; relative to cilengitide
Procedure, shortened: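 MDA-MB-231 cells exposed to varying concentrations of test knottins or a reference compound for 12–72 h. Proliferation was read out as […] activity in living cells with the CCK-8 kit. Concentration–response was read at 72 h, and the time course used 1 μM protein. Values are expressed relative to an untreated control.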

## I: GCPRPRGDNPPLTC[Dap]QDSDCLAGCVCGPNGFCG-NH2 / II: GCPRPRGDNPPLTC[Dap]QDSDCLAGCVCGPNGFCG-NH2 (disulfide I:2-I:24, I:14-I:26, I:20-I:32, II:2-II:24, II:14-II:26, II:20-II:32; linker I:15-II:15 via X1) [D2.5F_1]
[1]
  Increase in relative binding affinity compared with cilengitide: 500 fold
  Increase in relative binding affinity compared with the knottin monomer: 60 fold
MDA-MB-231 cells
  Inhibition of MDA-MB-231 cell proliferation: significantly more potent
